Assay outcomes deposited in PubChem BioAssay by The Scripps Research Institute Molecular Screening Center.
TAAR1 antag – antagonists of human TAAR1; Q96RJ0; CHO RD-HGA16 TAAR1, Fluo-8 calcium fluorescence, antagonist; inhibition, % at 3 µM; actives 1.5% (n = 360,000); AID 624466;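 active = inhibition above a per-plate cutoff, the mean inhibition of test compounds on that plate plus 3 SD, cut at about 49% in these data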;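 note: 0% = DMSO plus EC80 beta-PEA response and 100% = DMSO alone without agonist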
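Test system – hTAAR1-expressing CHO RD-HGA16 cells, Gα16-coupled · Reagent – β-PEA at EC80 concentration, post-compound challenge · Compound dosing – 3 µM, single point · Timing – 140 s kinetic read after compound, 140 s after agonist · Detection – Fluo-8 intracellular calcium dye fluorescence, real-time kinetic reads · Control set – DMSO and EC80 PEA controls · Repeats – n of 1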
TAAR1 agonist – agonists of human TAAR1 | Q96RJ0 | CHO RD-HGA16 TAAR1, Fluo-8 calcium fluorescence; vehicle wells 0%, saturating PEA agonist 100% | activation, % at 3 µM | actives 0.99% (n = 360,000) | AID 624467;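 active = activation above the mean activation of all test compounds in the run plus 3 SD, cut at about 38% in these data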
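Test system: RD-HGA16 (CHO) cells co-expressing Gα16 and hTAAR1; dosing: one-point dosing at 3 µM (nominal); timing: 17-24 h seeding, 75 min 37 °C dye, 30 min RT; signal: kinetic Fluo-8 calcium fluorescence; read-out basis: % activation relative to PEA EC100 response; controls: DMSO and PEA EC100; replicates: n 1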
CHO parental Ca – signal in parental CHO cells, OX1R antagonist counter-screen | actives 0.63% (n = 330,000) | AID 463079 | inhibition, % at 5.6 µM | parental CHO-K1, ATP-induced calcium, Fluo-8 fluorescence;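 active = inhibition above that plate's mean sample inhibition plus 3 SD, cut at about 26% in these data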;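 note: 0% = ATP-challenged DMSO wells and 100% = DMSO wells without ATP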
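test system = CHO parental line | reagent = ATP stimulus | measured by = intracellular calcium via Fluo-8 no-wash fluorescent dye | control set = ATP and no-ATP DMSO wells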
GPR7 antag – antagonists of human GPR7 (neuropeptides B/W receptor 1). P48145. GPR7-expressing cells, fluorescence antagonist assay. inhibition, % at 4.4 µM. actives 1.1% (n = 290,000). AID 1861; in the data active = inhibition above about 16%, passing the limit was not always enough;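 note: cells stimulated with the agonist NPW; 0% = agonist with vehicle and 100% = vehicle without agonist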
Target sequence (P48145 whole entry, looked up): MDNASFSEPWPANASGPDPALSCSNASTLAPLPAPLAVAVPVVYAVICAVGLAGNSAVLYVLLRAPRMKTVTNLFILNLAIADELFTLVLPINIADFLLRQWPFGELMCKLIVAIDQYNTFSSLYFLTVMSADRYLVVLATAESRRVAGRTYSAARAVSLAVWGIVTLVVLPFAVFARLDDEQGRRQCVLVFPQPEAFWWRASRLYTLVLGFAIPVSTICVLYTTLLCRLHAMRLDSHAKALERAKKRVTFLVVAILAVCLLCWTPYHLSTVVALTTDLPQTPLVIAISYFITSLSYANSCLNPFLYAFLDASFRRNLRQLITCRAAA
OX1R antag-1 – human HCRTR1 antagonism | O43613 | CHO/OX1R cells, Fluo-8 calcium fluorescence, orexin A | inhibition, % at 5 µM | actives 0.43% (n = 330,000) | AID 434989;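 active = inhibition above its plate's threshold, mean inhibition of all tested compounds on the plate plus 3 SD, cut at about 37% in these data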;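 note: 0% = orexin A challenge wells and 100% = SB-334867-A antagonist wells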
Target sequence (O43613 whole entry, looked up): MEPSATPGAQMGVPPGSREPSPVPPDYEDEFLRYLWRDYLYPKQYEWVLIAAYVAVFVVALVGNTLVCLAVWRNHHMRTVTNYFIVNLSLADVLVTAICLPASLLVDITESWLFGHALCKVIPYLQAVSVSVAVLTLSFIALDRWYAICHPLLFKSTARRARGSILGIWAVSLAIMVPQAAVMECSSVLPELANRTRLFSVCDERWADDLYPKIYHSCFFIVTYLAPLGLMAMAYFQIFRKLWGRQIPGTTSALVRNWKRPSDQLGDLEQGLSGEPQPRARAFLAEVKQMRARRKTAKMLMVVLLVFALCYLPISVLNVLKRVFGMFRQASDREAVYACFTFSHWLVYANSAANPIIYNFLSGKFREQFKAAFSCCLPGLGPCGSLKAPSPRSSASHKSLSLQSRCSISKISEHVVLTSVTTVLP
OX1R antag-2 – antagonists of human orexin 1 receptor (OX1R) | O43613 | OX1R-expressing cells, FRET antagonist read-out | inhibition, % at 6.6 µM | actives 1.8% (n = 330,000); in the data active = inhibition mostly above about 38%, no sharp cut-off; inactive = mostly below about 40%;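 note: 0% = agonist challenge alone and 100% = reference antagonist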
TAAR1 nonsel count – nonselective antagonist in TAAR1 antagonist counter-screen. shares compounds with TAAR1 antag. counterscreen cell line, calcium fluorescence, antagonist mode. inhibition, % at 3 µM. actives 77% (n = 2,400). AID 651780; in the data active = inhibition above about 22%;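 note: CHO-Ga16 host cells stimulated with ATP at an EC80 level; 0% = agonist EC80 plus vehicle and 100% = vehicle without agonist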
TAAR1 antag conf – human TAAR1 antagonism, confirmed. shares compounds with TAAR1 antag. TAAR1-expressing cells, fluorescence antagonist read-out. inhibition, % at 3 µM. actives 40% (n = 2,400); in the data active = inhibition above about 49%;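 note: CHO-Ga16 host cells challenged with agonist PEA near its EC80; 0% = agonist at EC80 plus vehicle and 100% = vehicle with no agonist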
Ga16 ag counter – nonselective Ga16 agonism, counter-screen | Ga16-expressing cells, calcium fluorescence, agonist counterscreen | actives 18% (n = 2,400) | activation, % at 3 µM | AID 651953 | shares compounds with TAAR1 antag; in the data active = activation above about 12%;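 note: 0% = vehicle wells and 100% = saturating stimulus response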
TAAR1 ag counter – activates human TAAR1 in antagonist counter-screen; shares compounds with TAAR1 antag; hTAAR1 cell line, fluorescence activation, agonist mode; activation, % at 3 µM; actives 2% (n = 2,400); AID 651955; in the data active = activation above about 37%;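 note: CHO cells stably expressing TAAR1 with calcium dye readout; 0% = DMSO vehicle and 100% = full agonist response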
Active calls of the source: *. Only some compounds are listed: those with a hit (about 4.6% of all), similar ones and a draw of the others.

CNC(=O)c1[nH]cnc1C(=O)N[C@@H](C)C(=O)OCc1ccccc1 was read as TAAR1 antag 46, TAAR1 agonist 20, CHO parental Ca -1, OX1R antag-1 -16 and OX1R antag-2 30.
Cc1ccccc1N(C(=O)c1snc(C(N)=O)c1N)C(C(=O)NC1CCCCC1)c1ccc(O)cc1 (configuration not stated) was read as TAAR1 antag 73*, TAAR1 agonist 3, CHO parental Ca -9, GPR7 antag 4, OX1R antag-1 -11, OX1R antag-2 8, TAAR1 nonsel count 20, TAAR1 antag conf 56*, Ga16 ag counter 5 and TAAR1 ag counter 3.
`COc1ccc(/C=N/NC(=O)c2ccc(COc3cccc4cccnc34)cc2)cc1OC` gave TAAR1 antag 54*, TAAR1 agonist 10, CHO parental Ca -23, GPR7 antag -11, OX1R antag-1 -27, OX1R antag-2 50, TAAR1 nonsel count 27*, TAAR1 antag conf 44, Ga16 ag counter 6 and TAAR1 ag counter 3.
Screening CCN=C(NCC)SC1CC(=O)N(c2cccc(OCC)c2)C1=O (configuration not stated) returned TAAR1 antag 71*, TAAR1 agonist 23, CHO parental Ca -17, GPR7 antag -22, OX1R antag-1 -14, OX1R antag-2 19, TAAR1 nonsel count 26*, TAAR1 antag conf 50*, Ga16 ag counter 11 and TAAR1 ag counter 12.
CC(Oc1ccccc1)c1ccn[nH]1 (configuration not stated) was read as TAAR1 antag 0, TAAR1 agonist 4, CHO parental Ca -17, GPR7 antag 4, OX1R antag-1 -16 and OX1R antag-2 24.
COC(=O)[C@]12C[C@H](CC(=O)N3CCCCC3)C(=O)N(Cc3ccccc3)C1=C[C@H](C(C)C)O[C@@H]2C1CC1 was read as TAAR1 antag -37 and TAAR1 agonist -2.
`O=C(Nc1nc(-c2ccccc2)c(-c2ccccc2)s1)c1ccc(S(=O)(=O)N2CCCC2)cc1` gave TAAR1 antag 107*, TAAR1 agonist 6, CHO parental Ca 0, GPR7 antag -11, OX1R antag-1 2, OX1R antag-2 2, TAAR1 nonsel count 0, TAAR1 antag conf 0, Ga16 ag counter -1 and TAAR1 ag counter -1.
Screening CCCC(C(=O)NC1CCCC1)N(Cc1ccc2c(c1)OCO2)C(=O)c1snc(C(N)=O)c1N (configuration not stated) returned TAAR1 antag 63*, TAAR1 agonist 17, CHO parental Ca -29, GPR7 antag 12, OX1R antag-1 -7, OX1R antag-2 11, TAAR1 nonsel count 28*, TAAR1 antag conf 49*, Ga16 ag counter 9 and TAAR1 ag counter 11.
For CC(C)[C@H](NC(=O)N1CCOCC1)C(=O)N1CCC[C@H]1C(=O)NCc1ccccc1 the results were TAAR1 antag 13 and TAAR1 agonist 0.
Screening COc1ccc(OC)c(NC(=O)C2(C)CCN2Cc2cccc(OC)c2F)c1 (configuration not stated) returned TAAR1 antag 51*, TAAR1 agonist -1, TAAR1 nonsel count 15, TAAR1 antag conf 30, Ga16 ag counter 1 and TAAR1 ag counter -1.
For Cc1cc(C(=O)COC(=O)Cn2c(C(F)(F)F)nc3ccccc32)c(C)n1Cc1ccco1 the results were TAAR1 antag 51*, TAAR1 agonist 10, CHO parental Ca -32, GPR7 antag 4, OX1R antag-1 -27, OX1R antag-2 12, TAAR1 nonsel count 17, TAAR1 antag conf 26, Ga16 ag counter 10 and TAAR1 ag counter 13.
O=C(Nc1ccc(-c2nc3ccccc3[nH]2)cc1)c1ccccc1NS(=O)(=O)c1ccc(F)cc1 was read as TAAR1 antag 78*, TAAR1 agonist 9, CHO parental Ca -7, GPR7 antag -10, OX1R antag-1 -15, OX1R antag-2 53*, TAAR1 nonsel count 42*, TAAR1 antag conf 46, Ga16 ag counter 6 and TAAR1 ag counter -1.
Screening NC(=O)c1nsc(C(=O)N(c2cccc(O)c2)C(C(=O)NC2CCCC2)c2ccc(Cl)cc2)c1N (configuration not stated) returned TAAR1 antag 66*, TAAR1 agonist 0, CHO parental Ca -2, GPR7 antag -13, OX1R antag-1 3, OX1R antag-2 -2, TAAR1 nonsel count 25*, TAAR1 antag conf 53*, Ga16 ag counter 6 and TAAR1 ag counter 12.
Screening COc1ccccc1NC(=O)Nc1nc(CC(=O)N2CCN(c3ccc(F)cc3)CC2)cs1 returned TAAR1 antag 72*, TAAR1 agonist 17, CHO parental Ca -4, OX1R antag-1 -22, OX1R antag-2 13, TAAR1 nonsel count 46*, TAAR1 antag conf 57*, Ga16 ag counter 13* and TAAR1 ag counter 12.
For O=C(NCc1cccs1)c1cc(-c2ccccc2)nc2ccccc12 the results were TAAR1 antag 58*, TAAR1 agonist 7, CHO parental Ca -18, GPR7 antag -3, OX1R antag-1 -31, OX1R antag-2 10, TAAR1 nonsel count 23*, TAAR1 antag conf 40, Ga16 ag counter 7 and TAAR1 ag counter 6.
CC(=O)c1ccc(OCC(=O)Nc2ccc3c(c2)CCC3)cc1 was read as TAAR1 antag 84*, TAAR1 agonist 0, CHO parental Ca -13, GPR7 antag -2, OX1R antag-1 -19, OX1R antag-2 33, TAAR1 nonsel count 1, TAAR1 antag conf -1, Ga16 ag counter 9 and TAAR1 ag counter 13.
`C[C@H]1[C@H](c2ccccc2)Oc2cccc(N3CCCC3)c2S(=O)(=O)N1Cc1cccc(F)c1` gave TAAR1 antag -25 and TAAR1 agonist 1.
`Cn1c(CSCc2ccc(F)cc2)nnc1SCC(=O)Nc1nccs1` gave TAAR1 antag 35, TAAR1 agonist 20, CHO parental Ca -9, GPR7 antag 8, OX1R antag-1 -16 and OX1R antag-2 12.
Cc1ccc(-n2c(C)cc(/C=N/Nc3ccc([N+](=O)[O-])cn3)c2C)cc1 was read as CHO parental Ca -11, GPR7 antag 1, OX1R antag-1 -18, OX1R antag-2 23, TAAR1 nonsel count 4 and Ga16 ag counter 0.
`C#CCN(Cc1cccc(F)c1)C(=O)c1nnc2c3ccccc3n(S(=O)(=O)c3ccc(C)cc3)c2n1` gave TAAR1 antag 0 and TAAR1 agonist -1.
